Bridge positions count the residues as written; N and C are the ends. Square brackets hold non-standard residues; d marks the D form. Peptide text beside a SMILES is read from it. ξ: configuration not given here. Cha = N[C@@H](CC1CCCCC1)C(=O)O; ξR = N=C(N)NCCCC(N)C(=O)O; Nle = CCCC[C@H](N)C(=O)O

The target of the first assay is T1, Corticotropin-releasing factor receptor 1 (Homo sapiens, UniProt P34998).
T1 sequence (P34998 whole entry): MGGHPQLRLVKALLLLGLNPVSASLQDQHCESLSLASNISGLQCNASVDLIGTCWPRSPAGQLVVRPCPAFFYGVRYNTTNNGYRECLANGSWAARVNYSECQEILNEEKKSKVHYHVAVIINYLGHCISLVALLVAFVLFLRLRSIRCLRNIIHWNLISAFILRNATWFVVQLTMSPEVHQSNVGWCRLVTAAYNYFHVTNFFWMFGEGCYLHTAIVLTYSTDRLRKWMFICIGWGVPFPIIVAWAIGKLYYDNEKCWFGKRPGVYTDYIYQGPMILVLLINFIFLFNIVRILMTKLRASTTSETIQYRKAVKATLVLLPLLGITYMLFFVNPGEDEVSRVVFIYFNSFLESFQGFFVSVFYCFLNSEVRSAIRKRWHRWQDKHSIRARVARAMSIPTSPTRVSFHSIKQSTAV
Description: Binding affinity at human CRF1 receptor (CRFR1) on HeLA cell membranes. Type of assay: cell-based.
Conditions: not given
In short, it runs like this:
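Membranes from HeLa cells transfected with a plasmid encoding human CRFR1, precoupled to WGA scintillation proximity beads. Bead-bound radioactivity counted by scintillation. Ki reported; curves from three determinations, each in duplicate.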
In turn, `CCCC[C@H](NC(=O)[C@H](CC(C)C)NC(=O)[C@H](CCCCN)NC(=O)[C@H](CCCN=C(N)N)NC(=O)[C@H](CC(=O)O)NC(=O)[C@@H]1CCCCNC(=O)CC[C@H](NC(C)=O)C(=O)N[C@@H](C)C(=O)N[C@@H](Cc2c[nH]cn2)C(=O)N1)C(=O)N[C@@H](CCC(=O)O)C(=O)N[C@H](C(=O)N[C@H](C(N)=O)[C@@H](C)CC)[C@@H](C)CC` (Ac-EAHKDRKL[Nle]EII-NH2; lactam 1-4) returned a Ki of over 1000 nM.
For `CCCC[C@H](NC(=O)[C@H](CC(C)C)NC(=O)[C@H](CCCCN)NC(=O)[C@H](CCCN=C(N)N)NC(=O)[C@H](CC(C)C)NC(=O)[C@@H]1CCCCNC(=O)CC[C@H](NC(C)=O)C(=O)N[C@@H](C)C(=O)N[C@@H](Cc2c[nH]cn2)C(=O)N1)C(=O)N[C@@H](CCC(=O)O)C(=O)N[C@H](C(=O)N[C@H](C(N)=O)[C@@H](C)CC)[C@@H](C)CC` (Ac-EAHKLRKL[Nle]EII-NH2; lactam 1-4), the Ki is over 1000 nM.
Turning to `CCCC[C@H](NC(=O)[C@H](CC(C)C)NC(=O)[C@H](CCCCN)NC(=O)[C@H](CCCN=C(N)N)NC(=O)[C@H](CCC(N)=O)NC(=O)[C@@H]1CCCCNC(=O)CC[C@H](NC(C)=O)C(=O)N[C@@H](C)C(=O)N[C@@H](Cc2c[nH]cn2)C(=O)N1)C(=O)N[C@@H](CCC(=O)O)C(=O)N[C@H](C(=O)N[C@H](C(N)=O)[C@@H](C)CC)[C@@H](C)CC` (Ac-EAHKQRKL[Nle]EII-NH2; lactam 1-4), the inhibition constant Ki was over 1000 nM.
Turning to `CCCC[C@H](NC(=O)[C@H](CC(C)C)NC(=O)[C@H](CCCCN)NC(=O)[C@H](CCCN=C(N)N)NC(=O)[C@H](CC(N)=O)NC(=O)[C@@H]1CCCCNC(=O)CC[C@H](NC(C)=O)C(=O)N[C@@H](CC(=O)O)C(=O)N[C@@H](Cc2c[nH]cn2)C(=O)N1)C(=O)N[C@@H](CCC(=O)O)C(=O)N[C@H](C(=O)N[C@H](C(N)=O)[C@@H](C)CC)[C@@H](C)CC` (Ac-EDHKNRKL[Nle]EII-NH2; lactam 1-4), the Ki was over 1000 nM.

The assay is the same for the next values; noted with them: hela.
Compound `CCCC[C@H](NC(=O)[C@H](CC(C)C)NC(=O)[C@H](CCCCN)NC(=O)[C@H](CCCN=C(N)N)NC(=O)[C@H](CC(N)=O)NC(=O)[C@@H]1CCCCNC(=O)CC[C@H](NC(C)=O)C(=O)N[C@H](C)C(=O)N[C@@H](Cc2ccccc2)C(=O)N1)C(=O)N[C@@H](CCC(=O)O)C(=O)N[C@H](C(=O)N[C@H](C(N)=O)[C@@H](C)CC)[C@@H](C)CC` came in with a Ki of over 1000 nM.
`CC[C@H](C)[C@H](NC(=O)[C@@H](NC(=O)[C@H](CC(=O)O)NC(=O)[C@H](CC1CCCCC1)NC(=O)[C@H](CC(C)C)NC(=O)[C@H](CCCCN)NC(=O)[C@H](CCCNC(=N)N)NC(=O)[C@H](CC(C)C)NC(=O)[C@@H]1CCCCNC(=O)CC[C@H](NC(C)=O)C(=O)N[C@H](C)C(=O)N[C@@H](CCC(=O)O)C(=O)N1)[C@@H](C)CC)C(N)=O` came in with a Ki of 3.1 nM.
On the same count and under the same terms, in the case of `CC[C@H](C)[C@H](NC(=O)[C@@H](NC(=O)[C@H](CC(=O)O)NC(=O)[C@H](CC1CCCCC1)NC(=O)[C@H](CC(C)C)NC(=O)[C@H](CCCCN)NC(=O)[C@H](CCCNC(=N)N)NC(=O)[C@H](CC(N)=O)NC(=O)[C@@H]1CCCCNC(=O)CC[C@H](NC(C)=O)C(=O)N[C@@H](C)C(=O)N[C@@H](CCC(=O)O)C(=O)N1)[C@@H](C)CC)C(N)=O` (Ac-EAEKNRKL[Cha]DII-NH2; lactam 1-4) it was 5.5 nM.
The same measure, in the same setting: to `CCCC[C@H](NC(=O)[C@H](CC(C)C)NC(=O)[C@H](CCCCN)NC(=O)C(CCCN=C(N)N)NC(=O)[C@H](CC(N)=O)NC(=O)[C@@H]1CCCCNC(=O)CC[C@H](NC(C)=O)C(=O)N[C@@H](C)C(=O)N[C@@H](CCCCN)C(=O)N1)C(=O)N[C@@H](CCC(=O)O)C(=O)N[C@H](C(=O)N[C@H](C(N)=O)[C@@H](C)CC)[C@@H](C)CC` (some centres undefined) (Ac-EAKKN[ξR]KL[Nle]EII-NH2; lactam 1-4) belongs 44.8 nM; to `CCCC[C@H](NC(=O)[C@H](CC(C)C)NC(=O)[C@H](CCCCN)NC(=O)[C@H](CCCNC(=N)N)NC(=O)[C@H](CC(C)C)NC(=O)[C@@H]1CCCCNC(=O)CC[C@H](NC(C)=O)C(=O)N[C@@H](C)C(=O)N[C@@H](CC(C)C)C(=O)N1)C(=O)N[C@@H](CCC(=O)O)C(=O)N[C@H](C(=O)N[C@H](C(N)=O)[C@@H](C)CC)[C@@H](C)CC` (Ac-EALKLRKL[Nle]EII-NH2; lactam 1-4), 48.9 nM.
